Series [1] relates to methicillin-resistant S. aureus (MRSA) (ATCC 33591). Briefly: microbe, parasite or virus in culture. The class given is cell-based, Staphylococcus aureus. The note with it: for MIC, Gram-positive, MRSA: ATCC 33591, 18 h.
The test system of the next series is E. coli (ATCC 25922). Kind of series: microbe, parasite or virus in culture. The note with it: for MIC, Gram-negative, E. coli: ATCC 25922, 18 h. The class given is cell-based.
Series [2] relates to P. aeruginosa (ATCC 27853). Briefly: microbe, parasite or virus in culture. The series is classed as cell-based, Pseudomonas aeruginosa. Particulars: for MIC, Gram-negative, P. aeruginosa: ATCC 27853, 18 h.
Series [3] concerns methicillin-resistant S. epidermidis (MRSE) (RP62A). Kind of series: microbe, parasite or virus in culture. The series is classed as cell-based, Staphylococcus epidermidis. Particulars: for MIC, Gram-positive, MRSE: methicillin-resistant (RP62A, 18 h).
Series [4] deals with E. coli. Briefly: Time-kill assay. The series is classed as cell-based. The note with it: 2 × MIC; 1 × 10^6 CFU mL^−1; repeated three times. An outline of the steps:
(§1)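 Bacteria grown overnight in TSB at 37 °C to mid-log phase and diluted to 1 × 10^6 CFU mL−1. Incubated with test compound at several concentrations, with suspensions plated on agar at set time points. Plates incubated 20 h at 37 °C before colony counting. Assay repeated three times.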

Series [5] has as its system E. coli. The class given is cell-based. Particulars: 48 h, 0.188 μg mL^−1.
Series [6] has as its system MRSA. Briefly: Bacterial membrane depolarization assay, DiSC3. The series is classed as cell-based, Staphylococcus aureus. Particulars: 1 × MIC, 2 × MIC and 4 × MIC; concentration-dependent; repeated three times with duplicates.
Series [7] deals with E. coli. Kind of series: Bacterial membrane depolarization assay, DiSC3. The series is classed as cell-based. Particulars: 1 × MIC, 2 × MIC and 4 × MIC; concentration-dependent; repeated three times with duplicates.
Series [8] relates to MRSA. Kind of series: Transmission electron microscopy. The note with it: 12 μg mL^−1, 2 h, TSB, 37 °C. The class given is cell-based, Staphylococcus aureus. The procedure, abridged:
(§2)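 Mid-log bacteria exposed to test compound in TSB for 2 h at 37 °C, with untreated samples as controls. Cells pelleted at 3000 rpm for 15 min, washed four times in PBS, resuspended in deionized water. A drop placed on carbon-coated Cu grids, excess blotted off, dried about 1 h. Imaged by TEM at 60 kV.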

Series [9] has as its system MRSA. Kind of series: Fluorescence microscopy. The class given is cell-based, Staphylococcus aureus. Particulars: 12 μg mL^−1, 2 h, 37 °C. An outline of the steps:
(§3)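 Mid-log cultures grown at 37 °C, diluted to 1 × 10^6 CFU mL−1, exposed to test compound for 2 h at 37 °C alongside untreated controls. Cells pelleted at 3000 rpm for 15 min at 4 °C and PBS-washed. Stained with DAPI (10 μg mL−1) for 15 min on ice in the dark, washed twice, then stained the same way with PI (5 μg mL−1). Imaged under oil immersion.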

In series [10] the test system is E. coli. Briefly: Fluorescence microscopy. The class given is cell-based. The note with it: 12 μg mL^−1, 2 h, 37 °C. An outline of the steps: as §3
Series [11] is described as follows: HPLC retention time as estimate of amphiphilicity. The class given is physicochemical. Particulars: HPLC data of Table S2 in ESI, which is not in the material.
In series [12] the test system is E. coli. Kind of series: Transmission electron microscopy. The class given is cell-based. Particulars: 12 μg mL^−1, 2 h, TSB, 37 °C. An outline of the steps: as §2
Series [13] deals with MRSA. Briefly: Time-kill assay. The class given is cell-based, Staphylococcus aureus. The note with it: 1 × 10^6 CFU mL^−1, repeated three times. The procedure, abridged: as §1
Series [14] has as its system MRSA. The class given is cell-based, Staphylococcus aureus. The note with it: 48 h, 0.094 μg mL^−1.
Series [15] deals with E. coli. Briefly: Outer membrane permeability assay. The class given is cell-based. The note with it: 1 × MIC; 37 °C, 1 h; percent uptake relative to 16 mM melittin.

Structures are written as SMILES. Converted amounts (≈) assume the structure as drawn. Bounds are passed on as bounds.

As for `CCCCCCCCCCCCCCCC(=O)NCCCC[C@H](NC(=O)c1cc(NC(=O)CN(C[C@H](CCCCN)NC(=O)[C@@H](N)CCCCN)S(=O)(=O)c2ccccc2)cc(NC(=O)CN(C[C@H](CCCCN)NC(=O)[C@@H](N)CCCCN)S(=O)(=O)c2ccccc2)c1)C(N)=O` [Compound 2], the “MIC, Gram-positive, MRSA” value in series [1] is 6 to 12.5 µg/mL. In the series with E. coli (ATCC 25922), the “MIC, Gram-negative, E. coli” value was in the range of 6 to 12.5 µg/mL.
As to `CCCCCCCCCCCC(=O)NCCCC[C@H](NC(=O)c1cc(NC(=O)CN(C[C@H](CCCCN)NC(=O)[C@@H](N)CCCCN)S(=O)(=O)c2ccccc2)cc(NC(=O)CN(C[C@H](CCCCN)NC(=O)[C@@H](N)CCCCN)S(=O)(=O)c2ccccc2)c1)C(N)=O` [Compound 1], in series [1], the “MIC, Gram-positive, MRSA” value was 3 to 6 µg/mL. In addition, the “MIC, Gram-negative, P. aeruginosa” value in series [2] fell in the range of 6 to 12.5 µg/mL. Further, the “MIC, Gram-negative, E. coli” value with E. coli (ATCC 25922) fell in the range of 3 to 6 µg/mL. Besides, the “MIC, Gram-positive, MRSE” value in series [3] lay in the range of 3 to 6 µg/mL.
As for `CCCCCCCCCCCC(=O)NCCCC[C@H](NC(=O)c1cc(NC(=O)CN(C[C@H](CCCCN)NC(=O)[C@@H](N)CCCCN)S(=O)(=O)c2ccc(Cl)cc2)cc(NC(=O)CN(C[C@H](CCCCN)NC(=O)[C@@H](N)CCCCN)S(=O)(=O)c2ccc(Cl)cc2)c1)C(N)=O` [Compound 17], the “Time to complete killing of E. coli” value with E. coli [4] was no more than 6 h. Also, the “Inhibition of biofilm formation of E. coli” value in the series with E. coli [5] is “around 40%”. The “Membrane depolarization of MRSA, DiSC3(5) fluorescence” value with MRSA [6] is reported as “dramatic enhancement of fluorescence intensity”. Also, the “MIC, Gram-positive, MRSA” value in series [1] lay within 3 to 6 µg/mL. Further, in series [2], the “MIC, Gram-negative, P. aeruginosa” value was in the range of 3 to 6 µg/mL. Also, the “Membrane depolarization of E. coli, DiSC3(5) fluorescence” value with E. coli [7] is “dramatic enhancement of fluorescence intensity”. Also, in the series on MRSA [8], the “MRSA cell membrane morphology by TEM” value is “membranes have been damaged”. For the same molecule, the “Membrane integrity of MRSA by DAPI/PI fluorescence” value with MRSA [9] is on record as “compromised”. For the same molecule, in the series on E. coli [10], the “Membrane integrity of E. coli by DAPI/PI fluorescence” value is recorded as “compromised”. The “HPLC retention time (RT), estimate of amphiphilicity” value in [11] is given as 19.70 min. Besides, the “E. coli cell membrane morphology by TEM” value in the series on E. coli [12] is “membranes have been damaged”. Further, the “MIC, Gram-negative, E. coli” value against E. coli (ATCC 25922) lay in the range of 3 to 6 µg/mL. The “Time to complete killing of MRSA” value with MRSA [13] (2 × MIC) is no more than 6 h. Besides, the “Time to eradicate MRSA” value with MRSA [13] (8 × MIC) is “roughly 2 h”. Besides, the “MIC, Gram-positive, MRSE” value in [3] lay in the range of 3 to 6 µg/mL. Also, in the series with MRSA [14], the “Inhibition of biofilm formation of MRSA” value is on record as roughly 50%. Further, the “Permeabilization of E. coli outer membrane (NPN uptake)” value in the series on E. coli [15] is given as “more than 50%”.
Turning to `O=C(O)c1cn(C2CC2)c2cc(N3CCNCC3)c(F)cc2c1=O` [Ciprofloxacin, reference compound], the MIC in series [1] (Staphylococcus aureus, ATCC33591|MRSA, 18 h, read-out: MIC, Gram-positive, MRSA) fell in the range of 0.75 to 1.5 µg/mL (≈ 2.26 to 4.53 µM); in [2] (Pseudomonas aeruginosa, ATCC27853, 18 h, read-out: MIC, Gram-negative, P. aeruginosa), 1.5 to 3 µg/mL (≈ 4.53 to 9.05 µM); with E. coli (ATCC 25922) (Escherichia coli, ATCC25922, 18 h, read-out: MIC, Gram-negative, E. coli), 0.75 to 1.5 µg/mL (≈ 2.26 to 4.53 µM); in series [3] (Staphylococcus epidermidis, MRSE, 18 h, read-out: MIC, Gram-positive, MRSE), 0.75 to 1.5 µg/mL (≈ 2.26 to 4.53 µM).

The values are drawn from PMC8903075 (Biomaterials science, 2021).
